XBP1 UPR activ – adaptive UPR (XBP1) activation; 330,000 compounds, 0.33% hits; CHO-XBP1 luciferase reporter, IRE1-XBP1 UPR activation, luminescence; percent of tunicamycin response, DMSO as zero; activation, % at 20 µM;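 active = versus positive control, 20 µM dose yields 30% or more activation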;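 note: 100% = tunicamycin at 10 µg/mL and 0% = DMSO only wells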
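Material: CHO cell line with stable XBP1 luciferase reporter; schedule: 16-18 h cell attachment at 37 °C, then 6 h compound exposure; signal: glow luminescence from Steady-Glo reagent; medium: serum-containing F12 medium, 10% FBS; benchmarks: tunicamycin 10 µg/mL and vehicle-only wells; read-out: percent activation relative to tunicamycin reference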
ABHD5 PLIN5 PPI – blocks binding of human ABHD5 to perilipin-5; Q00G26+Q8WTS1; Split G. princeps luciferase complementation, luminescence, 4 h; inhibition, % at 4 µM; 360,000 compounds, 0.78% hits; AID 602281;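 active = inhibition above the mean inhibition across every tested compound plus 3 SD, cut at about 22% in these data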;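 note: 0% = DMSO only wells and the 100% control is not disclosed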
CHOP UPR activ – apoptotic UPR (CHOP) activation. CHO-CHOP luciferase reporter, luminescence; percent of tunicamycin response over DMSO baseline. activation, % at 10 µM. 330,000 compounds, 0.34% hits. AID 449763;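 active = at 10 µM dose, activation of 40% or more, normalized to positive control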;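 note: 100% = tunicamycin at 10 µg/mL and 0% = DMSO alone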
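Test system: CHO-CHOP cells, stable luciferase reporter of PERK-eIF2a-CHOP signalling | Quantity: 500 CHO-CHOP cells per well | Buffer or medium: F12 plus 10% serum | Compound dosing: 10 µM single point, 0.5% DMSO | Schedule: 6 h compound treatment, 37 °C | Signal: Luciferase luminescence | Control set: Tunicamycin high control, DMSO low control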
Exocytosis inh – blocks lytic granule exocytosis | 360,000 compounds, 0.66% hits | inhibition, % at 10 µM | TALL-104 LAMP-1 surface exposure, flow cytometry; cells stimulated with thapsigargin and PMA;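 active = inhibition above about 55%, limit read from the data; inconclusive = no clear call, values can overlap the other calls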
Mdm2 MdmX PPI – inhibitors of human Mdm2/MdmX interaction. inhibition, % at 8 µM. 330,000 compounds, 3% hits. SaOS-2 split-luciferase Mdm2/MdmX complementation, luminescence;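 active = inhibition of at least 50% at 8 µM in the primary screen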
Exocytosis CP01 – blocks lytic granule exocytosis | TALL-104 cells, LAMP-1 externalization, flow cytometry; stimulated with PMA plus thapsigargin | shares compounds with Exocytosis inh | 1,500 compounds, 11% hits | inhibition, % at 10 µM | AID 651954; in the data active = inhibition above about 60%;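 note: 0% = stimulated vehicle wells and 100% = unstimulated wells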
Active calls of the source: *; u = inconclusive; x = no result shown. Only some compounds are listed: those with a hit (about 4% of all), similar ones and a draw of the others.

SMILES	XBP1 UPR activ	ABHD5 PLIN5 PPI	CHOP UPR activ	Exocytosis inh	Mdm2 MdmX PPI	Exocytosis CP01
Cc1ccc(Nc2cc(C)c(O)c(C)c2)cc1	0	-3	7	67*	31	19
O=S(=O)(c1ccc(SCCO)nc1)N1CCOCC1	0	2	-2	60*	3	-10
COc1ccc(Nc2nc(N3CCN(C)CC3)nc3ccccc23)c(OC)c1	-3	11	-1	-2	0	x
CC(=O)c1sc2nc(C)c3c(c2c1N)CCCC3	-2	-2	0	62*	49	-5
COc1cccc(NC(=O)CSc2nc3ccccc3c(=O)n2CCCC(=O)N2CCCC2)c1	1	9	0	7	24	x
COCCNC(=S)Nc1ccc(N2CCOCC2)c(S(=O)(=O)Nc2ccc(Cl)cc2)c1	x	-4	x	2	x	x
N#Cc1ccsc1NC(=O)CCN1CCN(C(c2ccccc2)c2ccccc2)CC1	-2	-5	4	77*	-1	-10
O=C(CSc1ncccn1)N1CCCCCC1	-1	-10	2	-14	-9	x
CCOC(=O)C1=NN(c2ccccc2)C(=O)/C1=C\c1ccc(N(C)C)cc1	3	6	17	0	8	x
COc1ccc2nc(C)cc(Nc3ccc(N4CCOCC4)cc3)c2c1	-3	3	0	4	27	x
CCc1ccc(CN(Cc2cccnc2)C(=O)/C=C/c2ccc(OC)cc2)cc1	-4	3	0	61*	19	-14
CCOC(=O)C(NC(=O)c1cccc(Cl)c1)(Nc1sc2c(c1C(N)=O)CCC2)C(F)(F)F (configuration not stated)	1	-3	-1	-1	-7	x
COc1ccccc1C(=O)N/C(=C\c1cn(C)c2ccccc12)C(=O)NCCCn1ccnc1	-5	5	-2	67*	9	-7
COc1cc(N2CCCC2)c(OC)cc1/C=C(/C#N)c1cccc(F)c1	x	-1	x	5	x	x
Cc1ccc(NC(=O)CCNC(=O)c2ccc(Cl)cc2)cc1C	-2	5	2	-3	-27	x
O=C(CCCc1nc(-c2ccc(Cl)cc2)no1)NC1CCCC1	-2	4	4	57*	14	-13
COc1cc2c(cc1OC)[C@@H]1Cc3cc4c(cc3[C@H](C2)N1C)OCO4	-1	4	1	79*	-3	-14
CCCOc1ccccc1NC(=O)/C=C/C(N)=O	-4	4	6	66*	26	0
Cc1nnc(SCC(=O)Nc2nccs2)n1N	2	3	1	-2	0	x
O=C(N/N=C/c1ccc(Cl)c([N+](=O)[O-])c1)c1cnccn1	2	3	4	-3	8	x
CN(C)c1ccc(-c2nc3ccccc3c(=O)[nH]2)cc1	-8	11	-7	7	-2	x
COc1cccc(-c2csc(NC(=O)Nc3ccccc3)n2)c1	-3	6	7	88*	23	-3
C/C=C/c1ccc(OCCOCCNCc2ccccc2)c(OC)c1	-5	-1	1	70*	1	-5
CCC(Sc1ncccc1C(=O)OC(C)C)C(=O)N1CCOCC1 (configuration not stated)	1	1	0	0	-5	x
COc1ccc(C(=O)NCCN(C)C)c2nc3ccccc3cc12	x	6	x	73*	x	-13
CCc1cc2cc(C)ccc2nc1SCC(=O)NC1CCCC1	0	-4	1	92*	12	-4
O=C(Nc1cccc(Cl)c1N1CCCC1)c1ccc([N+](=O)[O-])o1	3	8	-2	-1	29	x
CCS(=O)(=O)N1Cc2ccccc2CC1C(=O)Nc1ccc(F)c(F)c1 (configuration not stated)	-2	-1	2	3	17	x
CCN(CC)CCCC(C)NC(=O)c1c(NC(=O)c2ccccc2)sc2c1CCCC2 (configuration not stated)	-4	4	2	78*	17	-3
COc1ccc(NC(=O)CSc2nnc(-c3ccncc3)o2)c(OC)c1	-2	-10	2	2	15	x
